Only some compounds are listed: those with a hit (about 0.83% of all), similar ones and a draw of the others.
RGS8-Gao = regulators of human RGS8-Galphao interaction; P09471; multiplexed bead flow cytometry, RGS8-Galphao binding; actives lie on both sides; response (percent of control binding), % at 10 µM; actives 0.34% (n = 220,000); AID 1423; in the data active = response below about 60% or above about 140%; inactive = in between;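 note: Galphao activated as the GDP aluminium fluoride complex binding bead-coupled RGS8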
RGS4-Gao reg = human RGS4-Galphao interaction regulation; binding response (% of control), % at 10 µM; Multiplexed bead flow cytometry, RGS4-Galphao binding; actives lie on both sides; actives 0.33% (n = 220,000); P09471; AID 1415; in the data active = binding response below about 49% or above about 150%; inactive = in between;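 note: fluorescent Galphao activated with aluminum fluoride binding bead-coupled RGS4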
RGS7-Gao reg = modulates binding of RGS7 to human Galphao; P09471; Multiplexed bead flow cytometry; actives lie on both sides; binding response (% of control), % at 10 µM; actives 0.35% (n = 220,000); AID 1439; in the data active = binding response below about 49% or above about 150%; inconclusive = no clear call, values can overlap the other calls; inactive = in between;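 note: fluorescent Galphao held in activated GDP-AlF4 state binding bead-coupled RGS7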
ABCG2 inh = human ABCG2 inhibition, ABCB1 as counter-screen; Q9UNQ0; IgMXP3 cells, JC-1 efflux, flow cytometry; inhibition, % at 6.6 µM; actives 0.1% (n = 190,000); AID 1325;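 active = inhibition above 80%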;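 note: 0% = DMSO and 100% = nicardipine control wells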
Target sequence (Q9UNQ0 whole entry, looked up): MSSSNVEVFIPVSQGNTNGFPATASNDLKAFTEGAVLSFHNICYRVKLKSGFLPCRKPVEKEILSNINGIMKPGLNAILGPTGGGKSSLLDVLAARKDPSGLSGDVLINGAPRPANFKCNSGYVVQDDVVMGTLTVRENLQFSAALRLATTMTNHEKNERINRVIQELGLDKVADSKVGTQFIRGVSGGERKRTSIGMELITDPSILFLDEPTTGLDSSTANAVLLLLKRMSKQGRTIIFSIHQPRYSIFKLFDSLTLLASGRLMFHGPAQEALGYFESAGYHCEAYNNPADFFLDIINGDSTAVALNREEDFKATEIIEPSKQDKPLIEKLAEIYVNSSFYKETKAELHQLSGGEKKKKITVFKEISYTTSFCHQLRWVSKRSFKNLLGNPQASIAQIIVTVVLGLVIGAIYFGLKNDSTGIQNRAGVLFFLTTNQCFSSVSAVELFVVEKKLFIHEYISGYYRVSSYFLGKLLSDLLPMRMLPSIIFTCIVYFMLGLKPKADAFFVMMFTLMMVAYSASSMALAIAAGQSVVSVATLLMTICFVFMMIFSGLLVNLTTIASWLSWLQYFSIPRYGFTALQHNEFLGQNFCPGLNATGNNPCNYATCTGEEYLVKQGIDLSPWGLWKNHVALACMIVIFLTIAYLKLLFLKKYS
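Measure – % inhibition of efflux relative to nicardipine and DMSO · Test system – ABCG2 IgMXP3 and barcoded ABCB1 CCRF-Adr cell mix · Control set – nicardipine as high control, DMSO as low control · Compound – one concentration, 6.6 µM final · Signal – flow cytometry of retained JC-1 fluorescence · Timing – 10 min exposure at 25 °C with rotation, no wash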
RGS16-Gao HTS = RGS16-Galphao interaction regulator (human); O15492+P09471; bead-based flow cytometry RGS16-Galphao binding, fluorescence; actives lie on both sides; binding response (% of control), % at 10 µM; actives 0.38% (n = 220,000);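 note: Galphao activated by GDP with aluminum fluoride before binding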
ABCB1 inh = human ABCB1 inhibition, ABCG2 as counter-screen | P08183 | CCRF-Adr cells, JC-1 efflux, flow cytometry | inhibition, % at 6.6 µM | actives 0.067% (n = 190,000) | AID 1326; in the data active = inhibition above about 40%;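 note: 0% = vehicle and 100% = reference inhibitor; higher value means more JC-1 retained so stronger ABCB1 efflux block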
RGS-Gao = regulators of human RGS4-Galphao interaction | shares compounds with RGS16-Gao HTS | multiplexed bead flow cytometry, RGS–Galpha-o binding | RGS4–Galpha-o binding response, % at 10 µM | actives 99% (n = 1,600) | AID 1504;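 note: fluorescently labeled Galpha-o bound to GDP with aluminium fluoride binding biotinylated RGS beads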
Biotin-avidin = interferes with biotinylated probe binding to avidin beads; shares compounds with RGS16-Gao HTS; streptavidin beads, fluorescein-biotin binding, flow cytometry; inhibition, % at 10 µM; 1,700 tested, under 10 active; AID 1783;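 active = inhibition above 50%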;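 note: median green fluorescence of gated singlet beads compared with DMSO control wells; 0% = DMSO wells and 100% = complete loss of bead fluorescence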
RGS8-Gao single = RGS8-Galphao interaction regulation, single point confirmation; actives 3% (n = 1,700); binding response (% of control), % at 10 µM; bead-based flow cytometry RGS8-Galphao binding, fluorescence; actives lie on both sides; shares compounds with RGS16-Gao HTS; AID 1836; in the data active = binding response below about 72% or above about 130%; inactive = in between;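 note: Galphao activated as GDP AlF4 complex before binding bead RGS8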
RGS7-Gao confirm = confirmation of regulators of human RGS7-Galphao interaction | actives 7.8% (n = 1,700) | shares compounds with RGS16-Gao HTS | bead-based flow cytometry RGS7-Galphao binding; actives lie on both sides | AID 1837 | response (percent of control binding), % at 10 µM; in the data active = response below about 75% or above about 130%; inactive = in between;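 note: fluorescent Galphao activated with GDP and aluminum fluoride binding bead-coupled RGS7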
RGS16-Gao conf = RGS16-Galphao interaction regulation, single point confirmation. shares compounds with RGS16-Gao HTS. bead-based flow cytometry, RGS16-Galphao binding; actives lie on both sides. response (% of control binding), % at 10 µM. actives 4% (n = 1,700). AID 1838; in the data active = response below about 74% or above about 130%; inactive = in between;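 note: Galphao activated as the GDP aluminium fluoride complex binding bead-coupled RGS16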
RGS4-Gao single = RGS4-Galphao interaction regulation, single point confirmation; shares compounds with RGS16-Gao HTS; RGS4-Galphao binding, multiplexed bead flow cytometry; actives lie on both sides; binding response (% of control), % at 10 µM; actives 4% (n = 1,700); AID 1840; in the data active = binding response below about 74% or above about 130%; inactive = in between
RGS19-Gao single = confirmation of regulators of human RGS19-Galphao interaction. actives 5% (n = 1,700). bead-based flow cytometry RGS19-Galphao binding; actives lie on both sides. response (percent of control binding), % at 10 µM. shares compounds with RGS16-Gao HTS; in the data active = response below about 50% or above about 160%; inactive = in between;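 note: 100% = no compound control and 0% = blank background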
Active calls of the source: *; ? = inconclusive; / = not tested or not shown; [ ] = remark or other dose. Unless noted, the rule behind the calls is not given here.

SMILES	RGS8-Gao	RGS4-Gao reg	RGS7-Gao reg	ABCG2 inh	RGS16-Gao HTS	ABCB1 inh	RGS-Gao	Biotin-avidin	RGS8-Gao single	RGS7-Gao confirm	RGS16-Gao conf	RGS4-Gao single	RGS19-Gao single
Cn1ccnc1Sc1nnnn1-c1ccccc1	101.2	99.2	97.7	1.9	93.2	0.4	/	/	/	/	/	/	/
Cc1ccc(CCNC(=O)C2CC(c3ccc(C(F)(F)F)cc3)=NO2)cc1 (stereo not given)	98.7	93.5	?	/	98.3	/	/	/	/	/	/	/	/
O=P(CCCCCCCCCP(=O)(c1ccccc1)c1ccccc1)(c1ccccc1)c1ccccc1	95.1	98.6	94.4	3.3	96.6	2.7	/	/	/	/	/	/	/
Cc1c(/C=N/NC(=O)c2cccnc2)c2ccccc2n1Cc1ccccc1	105.6	120.2	154.2*[activator]	9.0	115.5	1.7	120.2*	3.2	103.1	124.4	106.3	114.2	110.7
CCCc1cc(=O)oc2c3c(c4c(c12)OC(C)(C)C=C4)OC(C)C(C)C3O (stereo not given)	10.2*	-6.7*	?	/	-5.8*	/	/	-1.8	107.2	110.7	108.3	110.0	112.4
O=C(NC1CC1)c1sc2cc([N+](=O)[O-])ccc2c1Cl	100.4	98.8	100.0	47.9	98.3	4.7	/	/	/	/	/	/	/
Cc1ccc(C)c(N2CN(Cc3cccnc3)CNC2=S)c1	68.6	93.5	98.0	-1.5	21.1*	-0.5	93.5*	2.5	104.2	104.5	106.7	104.5	95.6
CCOC(=O)c1[nH]c(C)c(/C=N/O)c1C	100.8	103.1	101.1	1.6	97.0	0.2	/	/	/	/	/	/	/
O=C(c1ccc(COc2ccccc2Cl)o1)N1N=C(C(F)F)CC1(O)C(F)F (stereo not given)	102.4	100.5	101.1	4.9	105.9	1.0	/	/	/	/	/	/	/
COc1ccc(N2CCN(C(c3cc4cc(C)ccc4[nH]c3=O)c3nnnn3Cc3ccccc3)CC2)cc1 (stereo not given)	/	/	/	12.9	/	5.8	/	1.9	98.5	99.7	98.2	100.0	98.3
O=C(NC(Cc1ccccc1)C(=O)O)/C(=C/c1ccc([N+](=O)[O-])cc1)NC(=O)c1ccccc1Br (stereo not given)	102.2	105.1	99.8	1.7	104.9	0.7	/	/	/	/	/	/	/
O=C(Nc1nnc(-c2ccccc2Cl)o1)c1cc2cc([N+](=O)[O-])ccc2s1	83.3	94.4	92.1	-7.0	17.5*	-0.3	94.4*	/	/	/	/	/	/
O=C(c1ccncc1)N1N=C(C2CCCCC2)CC1(O)C(F)(F)F (stereo not given)	61.0	47.3*	50.8	2.4	14.9	0.4	/	4.4	95.6	71.8*	88.8	83.3	78.0
O=S(=O)(c1ccc(F)cc1)N1CCN(c2ncnc3c2cnn3-c2ccccc2)CC1	141.9*[activator]	128.6	121.6	3.0	301.1	0.9	128.6*	-0.4	95.8	88.7	95.2	94.7	107.3
O=C(NCc1ccccn1)C1CCN(Cc2cnn(-c3ccccc3)c2-n2cccc2)CC1	/	136.1	/	-0.1	/	-0.2	/	-0.2	96.2	96.4	96.1	95.6	94.5
COCCNC(=O)CN(C(=O)Cn1nnc2ccccc21)c1cc(C)cc(C)c1	100.2	110.2	167.4*[activator]	-0.4	102.7	0.1	110.2*	0.1	93.9	92.1	94.2	93.1	99.9
O=C(Cc1noc2ccccc12)Nc1ccc2ccccc2c1	70.4	90.9	89.5	3.2	24.7*	0.9	90.9*	-0.1	94.0	87.9	88.7	91.0	99.4
S=c1[nH]nc(-c2ccccc2)n1/N=C/C=C/c1ccco1	79.2	89.8	87.6	0.5	-0.4*	0.2	89.8*	1.1	93.2	115.8	96.3	102.6	71.0
Cc1cc(C)nc(NS(=O)(=O)c2ccc(NC(=S)NC(=O)CC(C)C)cc2)n1	107.6	207.7*[activator]	193.9*[activator]	2.2	270.0*[activator]	0.5	/	/	/	/	/	/	/
CS(=O)(=O)N(CC(=O)NCc1ccco1)c1cccc([N+](=O)[O-])c1	97.8	97.9	?	-0.3	98.6	0.1	/	/	/	/	/	/	/
O=C(CSc1cccc[n+]1[O-])Nc1ccc(C(F)(F)F)cc1[N+](=O)[O-]	102.2	101.9	99.3	4.0	98.6	0.7	/	/	/	/	/	/	/
COc1cc2c(-c3ccc(O)cc3)nc3c(c(C)nn3-c3ccccc3)c2cc1OC	100.3	199.5*[activator]	89.3	25.5	468.3	14.6	/	1.4	99.7	95.8	97.5	98.4	101.6
O=C(C/C=N\OCc1ccc([N+](=O)[O-])cc1)Nc1ccc(Br)cc1	101.4	106.3	156.6*[activator]	19.8	100.7	1.6	106.3*	-0.6	96.2	94.7	92.4	95.6	85.2
N#C/C(=C\N1CCN(Cc2ccc3c(c2)OCO3)CC1)c1nc2ccccc2s1	101.8	105.9	103.9	15.8	105.6	13.3	/	/	/	/	/	/	/
COc1cccc(NC(=O)Nc2ccc(Cc3ccncc3)cc2)c1	104.2	104.8	103.2	0.6	108.4	0.0	/	/	/	/	/	/	/
SMILES	RGS8-Gao	RGS4-Gao reg	RGS7-Gao reg	ABCG2 inh	RGS16-Gao HTS	ABCB1 inh	RGS-Gao	Biotin-avidin	RGS8-Gao single	RGS7-Gao confirm	RGS16-Gao conf	RGS4-Gao single	RGS19-Gao single
O=c1[nH]c2ccccc2nc1C(F)(F)F	136.9	172.7*[activator]	?	/	167.3	/	/	-0.6	93.2	89.0	90.6	93.6	100.9
O=C(NCC1OCCc2ccccc21)c1ccc(NC(=O)c2ccccc2Cl)cc1 (stereo not given)	98.1	101.7	100.9	-0.1	91.9	-9.4	/	/	/	/	/	/	/
O=C(O)CCCN1C(=O)/C(=C/c2ccncc2)SC1=S	104.4	151.3*[activator]	?	/	136.9	/	/	-0.8	99.1	97.7	98.6	98.9	100.7
CCOC(=O)c1ccc(COc2ccc(C(C)C)cc2)o1	95.2	94.1	98.6	3.7	97.1	0.0	/	/	/	/	/	/	/
COCCN1Cc2cccc(C(=O)NCc3ccc4c(c3)OCO4)c2C1=O	69.9	89.5	91.7	6.0	19.9*	1.4	89.5*	0.6	106.1	99.2	108.8	103.4	105.7
Cc1ccccc1-c1ccc(=O)n(CC(=O)Nc2ccc(C(=O)N3CCCC3)cc2)n1	99.1	96.6	96.0	-1.0	98.1	-0.2	/	/	/	/	/	/	/

Screens deposited in PubChem BioAssay by NMMLSC.
